According to ChEMBL document CHEMBL1123505, “Synthesis, structure, and antitumor activity of N-salicyloyl-N'-(2-furylthiocarbonyl)hydrazine and its copper(II) complex” (1986):
Several values for one entry are separate records, joined by “and”; a condition that tells them apart may be missing. Identical values can stand only once.

Columns and labels:
[1] = test system: Mus musculus; test: Antitumor activity expressed as average body weight change was tested against fibrosarcoma at the dosage of 10 mg/kg (ip); assay type: functional, organism-based; set-up: dose 10 mg/kg
How it was run: (§1)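 Fibrosarcoma-bearing C₃H/He mice (4 × 10⁶ cells sc) received a single ip or sc dose in 0.89% saline on day three after transplant; controls received saline. The day of injection was taken as day zero. Mice were weighed on alternate days up to 4 weeks. Values are average % weight change from the day of treatment to day 21.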

[2] = test system: Mus musculus; test: Antitumor activity expressed as %T/C was tested against fibrosarcoma at the dosage of 25 mg/Kg (sc); assay type: functional
How it was run: (§2)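 Fibrosarcoma: 4 × 10⁶ cells were given sc to C₃H/He mice, 25–30 g. A single ip or sc dose in 0.89% saline followed on day three, with saline-injected controls. Mean life span of nonsurvivors excludes mice surviving 6 months or more, which were counted as tumour-free. T/C% is treated mean survival, excluding tumour-free survivors, divided by untreated mean life span ×100.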

[3] = test system: Mus musculus; test: Antitumor activity expressed as mean life span of nonsurvivors in days (T/C) was tested against Dalton's lymphoma at the dosage of 10 mg/kg (ip); 30/23; assay type: functional, organism-based; set-up: dose 10 mg/kg
How it was run: (§3)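 Dalton's lymphoma: 2 × 10⁷ ascites cells were given ip to DbA mice, 18–20 g. A single ip dose in 0.89% saline followed on day two, with saline-injected controls. Mean life span was calculated excluding mice that survived 6 months or more. T/C% is the mean survival of treated mice, excluding tumour-free survivors, divided by the mean life span of untreated mice ×100.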

[4] = test system: Mus musculus; test: Antitumor activity expressed as mean life span of nonsurvivors in days (T/C) was tested against Dalton's lymphoma at the dosage of 2 mg/kg (ip); 24/23; assay type: functional, organism-based; set-up: dose 2 mg/kg; how it was run: as §3
[5] = test system: Mus musculus; test: Antitumor activity expressed as %T/C was tested against Dalton's lymphoma at the dosage of 2 mg/Kg (ip); assay type: functional; how it was run: as §3
[6] = test system: Mus musculus; test: Antitumor activity expressed as average body weight change was tested against fibrosarcoma at the dosage of 50 mg/kg (ip); assay type: functional, organism-based; set-up: dose 50 mg/kg; how it was run: as §1
[7] = test system: Mus musculus; test: Antitumor activity against Dalton's lymphoma infected mice at the dosage of 10 mg/kg (ip) and expressed as no. of mice injected; T/C= 5/5; assay type: functional
[8] = test system: Mus musculus; test: Antitumor activity against fibrosarcoma infected mice at the dosage of 50 mg/kg (ip) and expressed as no. of mice injected; T/C= 10/6; assay type: functional, organism-based; set-up: dose 50 mg/kg
[9] = test system: Mus musculus; test: Antitumor activity expressed as the no. of mice surviving >6 months was tested against fibrosarcoma at the dosage of 5 mg/kg (ip); assay type: functional
How it was run: (§4)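 Fibrosarcoma was established by sc inoculation of 4 × 10⁶ cells in mice. On day 3 they received a single ip or sc injection of compound freshly suspended in 0.89% saline, with 5–10 mice per group. The count is of mice surviving 6 months or more after treatment, scored as tumor-free, with the percentage of the group also given.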

[10] = test system: Mus musculus; test: Antitumor activity expressed as the no. of mice surviving >6 months was tested against fibrosarcoma at the dosage of 50 mg/kg (ip); assay type: functional; how it was run: as §4
[11] = test system: Mus musculus; test: Antitumor activity expressed as %T/C was tested against fibrosarcoma at the dosage of 10 mg/Kg (sc); assay type: functional; how it was run: as §2
[12] = test system: Mus musculus; test: Antitumor activity expressed as %T/C was tested against fibrosarcoma at the dosage of 25 mg/Kg (ip); assay type: functional; how it was run: as §2
[13] = test system: Mus musculus; test: Antitumor activity expressed as mean life span of nonsurvivors in days (T/C) was tested against fibrosarcoma at the dosage of 10 mg/kg (ip); 35/27; assay type: functional, organism-based; set-up: dose 10 mg/kg; how it was run: as §2
[14] = test system: Mus musculus; test: Antitumor activity against fibrosarcoma infected mice at the dosage of 10 mg/kg (sc) and expressed as no. of mice injected; T/C= 8/7; assay type: functional
[15] = test system: Mus musculus; test: Antitumor activity expressed as %T/C was tested against fibrosarcoma at the dosage of 5 mg/Kg (sc); assay type: functional; how it was run: as §2
[16] = test system: Mus musculus; test: Antitumor activity expressed as mean life span of nonsurvivors in days (T/C) was tested against fibrosarcoma at the dosage of 10 mg/kg (sc); 41/28; assay type: functional, organism-based; set-up: dose 10 mg/kg; how it was run: as §2
[17] = test system: Mus musculus; test: Antitumor activity expressed as mean life span of nonsurvivors in days (T/C) was tested against fibrosarcoma at the dosage of 25 mg/kg (ip); 33/25; assay type: functional, organism-based; set-up: dose 25 mg/kg; how it was run: as §2
[18] = test system: Mus musculus; test: Antitumor activity against fibrosarcoma infected mice at the dosage of 25 mg/kg (sc) and expressed as no. of mice injected; T/C= 8/6; assay type: functional, organism-based; set-up: dose 25 mg/kg
[19] = test system: Mus musculus; test: Antitumor activity expressed as %T/C was tested against Dalton's lymphoma at the dosage of 10 mg/Kg (ip); assay type: functional; how it was run: as §3
[20] = test system: Mus musculus; test: Antitumor activity expressed as %T/C was tested against Dalton's lymphoma at the dosage of 25 mg/Kg (ip); assay type: functional; how it was run: as §3
[21] = test system: Mus musculus; test: Antitumor activity expressed as average body weight change was tested against fibrosarcoma at the dosage of 5 mg/kg (sc); assay type: functional; how it was run: as §1
[22] = test system: Mus musculus; test: Antitumor activity expressed as average body weight change was tested against fibrosarcoma at the dosage of 25 mg/kg (sc); assay type: functional; how it was run: as §1
[23] = test system: Mus musculus; test: Antitumor activity expressed as %T/C was tested against fibrosarcoma at the dosage of 50 mg/Kg (ip); assay type: functional; how it was run: as §2
[24] = test system: Mus musculus; test: Antitumor activity expressed as mean life span of nonsurvivors in days (T/C) was tested against Dalton's lymphoma at the dosage of 25 mg/kg (ip); 38/23; assay type: functional, organism-based; set-up: dose 25 mg/kg; how it was run: as §3
[25] = test system: Mus musculus; test: Antitumor activity expressed as mean life span of nonsurvivors in days (T/C) was tested against fibrosarcoma at the dosage of 25 mg/kg (sc); 39/29; assay type: functional, organism-based; set-up: dose 25 mg/kg; how it was run: as §2
[26] = test system: Mus musculus; test: Antitumor activity expressed as average body weight change was tested against fibrosarcoma at the dosage of 10 mg/kg (sc); assay type: functional; how it was run: as §1
[27] = test system: Mus musculus; test: Antitumor activity expressed as average body weight change was tested against fibrosarcoma at the dosage of 5 mg/kg (ip); assay type: functional, organism-based; set-up: dose 5 mg/kg; how it was run: as §1
[28] = test system: Mus musculus; test: Antitumor activity expressed as average body weight change was tested against fibrosarcoma at the dosage of 25 mg/kg (ip); assay type: functional, organism-based; set-up: dose 25 mg/kg; how it was run: as §1
[29] = test system: Mus musculus; test: Antitumor activity expressed as mean life span of nonsurvivors in days (T/C) was tested against fibrosarcoma at the dosage of 50 mg/kg (ip); 37/28; assay type: functional, organism-based; set-up: dose 50 mg/kg; how it was run: as §2
[30] = test system: Mus musculus; test: Antitumor activity expressed as mean life span of nonsurvivors in days (T/C) was tested against fibrosarcoma at the dosage of 5 mg/kg (sc); 30/27; assay type: functional, organism-based; set-up: dose 5 mg/kg; how it was run: as §2
[31] = test system: Mus musculus; test: Antitumor activity expressed as mean life span of nonsurvivors in days (T/C) was tested against fibrosarcoma at the dosage of 5 mg/kg (ip); 34/26; assay type: functional, organism-based; set-up: dose 5 mg/kg; how it was run: as §2
[32] = test system: Mus musculus; test: Antitumor activity expressed as the no. of mice surviving >6 months was tested against fibrosarcoma at the dosage of 25 mg/kg (ip); assay type: functional; how it was run: as §4
[33] = test system: Mus musculus; test: Antitumor activity against Dalton's lymphoma infected mice at the dosage of 25 mg/kg (ip) and expressed as no. of mice injected; T/C= 5/5; assay type: functional
[34] = test system: Mus musculus; test: Antitumor activity expressed as %T/C was tested against fibrosarcoma at the dosage of 5 mg/Kg (ip); assay type: functional; how it was run: as §2
[35] = test system: Mus musculus; test: Antitumor activity expressed as %T/C was tested against fibrosarcoma at the dosage of 10 mg/Kg (ip); assay type: functional; how it was run: as §2
[36] = test system: Mus musculus; test: Antitumor activity against fibrosarcoma infected mice at the dosage of 10 mg/kg (ip) and expressed as no. of mice injected; T/C= 8/8; assay type: functional, organism-based; set-up: dose 10 mg/kg
[37] = test system: Mus musculus; test: Antitumor activity against fibrosarcoma infected mice at the dosage of 5 mg/kg (sc) and expressed as no. of mice injected; T/C= 6/6; assay type: functional, organism-based; set-up: dose 5 mg/kg
[38] = test system: Mus musculus; test: Antitumor activity against Dalton's lymphoma infected mice at the dosage of 2 mg/kg (ip) and expressed as no. of mice injected; T/C= 5/5; assay type: functional
[39] = test system: Mus musculus; test: Antitumor activity against fibrosarcoma infected mice at the dosage of 25 mg/kg (ip) and expressed as no. of mice injected; T/C= 7/7; assay type: functional, organism-based; set-up: dose 25 mg/kg
[40] = test system: Mus musculus; test: Antitumor activity against fibrosarcoma infected mice at the dosage of 5 mg/kg (ip) and expressed as no. of mice injected; T/C= 8/8; assay type: functional, organism-based; set-up: dose 5 mg/kg

Q: Copper(II) Complex was tested. Which Average body weight change [1] did it give?
A: 18.3%

Q: What about the T/C [2] of the same substance?
A: 135%

Q: And the T/C [3]?
A: 30 days

Q: What about the T/C [4] of the same substance?
A: 24 days

Q: What about the T/C [5] of the same substance?
A: 104%

Q: And the Average body weight change [6]?
A: 8.51%

Q: And the T/C [7]?
A: 5

Q: What about the T/C [8] of the same substance?
A: 10

Q: And the No. of mice surviving >6 months [9]?
A: 2

Q: And the No. of mice surviving >6 months [10]?
A: 4

Q: What about the T/C [11] of the same substance?
A: 146%

Q: What about the T/C [12] of the same substance?
A: 132%

Q: And the T/C [13]?
A: 35 days

Q: And the T/C [14]?
A: 8

Q: And the T/C [15]?
A: 111%

Q: And the T/C [16]?
A: 41 days

Q: And the T/C [17]?
A: 33 days

Q: What about the T/C [18] of the same substance?
A: 8

Q: And the T/C [19]?
A: 130%

Q: And the T/C [20]?
A: 165%

Q: What about the Average body weight change [21] of the same substance?
A: 19.4%

Q: What about the Average body weight change [22] of the same substance?
A: 5.51%

Q: What about the T/C [23] of the same substance?
A: 132%

Q: And the T/C [24]?
A: 38 days

Q: And the T/C [25]?
A: 39 days

Q: And the Average body weight change [26]?
A: 5.86%

Q: What about the Average body weight change [27] of the same substance?
A: 15.5%

Q: What about the Average body weight change [28] of the same substance?
A: 12%

Q: What about the T/C [29] of the same substance?
A: 37 days

Q: What about the T/C [30] of the same substance?
A: 30 days

Q: And the T/C [31]?
A: 34 days

Q: What about the No. of mice surviving >6 months [32] of the same substance?
A: 3 and 6

Q: What about the T/C [33] of the same substance?
A: 5

Q: What about the T/C [34] of the same substance?
A: 131%

Q: And the T/C [35]?
A: 130%

Q: What about the T/C [36] of the same substance?
A: 8

Q: What about the T/C [37] of the same substance?
A: 6

Q: And the T/C [38]?
A: 5

Q: And the T/C [39]?
A: 7

Q: What about the T/C [40] of the same substance?
A: 8
